Screens as filed in PubChem BioAssay.
Apaf1 inhib = blocks human Apaf-1 apoptosome activity; O14727; actives 0.71% (n = 330,000); inhibition, % at 20 µM; reconstituted apoptosome caspase-3 activity, DEVD-Rh110 fluorescence; active = inhibition of at least 40% at 20 µM;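 also: plate controls were DMSO wells for no effect and DEVD-CHO caspase inhibitor wells for full effect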
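Material: reconstituted apoptosome with Apaf-1, cytochrome c, caspase-9, procaspase-3, dATP / Buffer or medium: pH 7.5 Hepes buffer with CHAPS, BSA, DTT / Also added: cytochrome c with DEVD-Rh110 / Schedule: compound with Apaf-1, dATP, procaspase-3 30 min, then 50 min reaction, room temperature / Technique: rhodamine 110 fluorescence at Ex 480/Em 540 nm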
PAFAH1B2 FP inh = PAFAH1B2 (human) inhibition; inhibition, % at 3.39 µM; actives 1.2% (n = 340,000); recombinant PAFAH1B2, FP-rhodamine activity probe, fluorescence polarization; AID 492953;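 active = inhibition above the mean of all tested compounds plus 3 SD, cut at about 24% in these data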;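 also: 0% = enzyme with DMSO and 100% = wells lacking PAFAH1B2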
Target sequence (P68402 whole entry, looked up): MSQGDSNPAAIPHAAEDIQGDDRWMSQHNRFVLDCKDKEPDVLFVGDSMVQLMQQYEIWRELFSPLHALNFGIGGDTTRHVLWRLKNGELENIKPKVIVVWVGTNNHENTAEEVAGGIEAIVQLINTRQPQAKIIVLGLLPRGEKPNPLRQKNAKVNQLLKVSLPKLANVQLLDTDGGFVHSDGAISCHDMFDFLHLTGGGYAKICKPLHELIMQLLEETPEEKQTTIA
PAFAH2 FP inh = PAFAH2 (human) inhibition; actives 0.99% (n = 340,000); AID 492956; recombinant PAFAH2, FP-rhodamine activity probe, fluorescence polarization; inhibition, % at 3.39 µM; Q99487;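 active = inhibition above the mean over all tested compounds plus 3 SD, cut at about 30% in these data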;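 also: inhibitors block probe labeling of enzyme so polarization drops; 0% = enzyme with DMSO and 100% = wells lacking PAFAH2 protein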
pPAFAH FP inh = pPAFAH (human) enzyme inhibition; recombinant pPAFAH, FP-rhodamine probe fluorescence polarization; actives 1.5% (n = 330,000); inhibition, % at 3.39 µM; AID 463082; Q13093;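 active = inhibition above the mean inhibition across the screen plus 3 SD, cut at about 25% in these data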;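 also: inhibitors block binding of the rhodamine activity-based probe so polarization drops; 0% = enzyme with DMSO and 100% = wells lacking pPAFAH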
PAFAH1B3 inh = PAFAH1B3 (human) inhibition | Q15102 | recombinant PAFAH1B3, FP-rhodamine probe, fluorescence polarization | inhibition, % at 3.39 µM | actives 0.28% (n = 340,000) | AID 492972;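 active = inhibition above the screen-wide average of all tested compounds plus 3 SD, cut at about 25% in these data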;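 also: 0% = enzyme with DMSO only and 100% = wells lacking PAFAH1B3 protein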
Target sequence (Q15102 whole entry, looked up): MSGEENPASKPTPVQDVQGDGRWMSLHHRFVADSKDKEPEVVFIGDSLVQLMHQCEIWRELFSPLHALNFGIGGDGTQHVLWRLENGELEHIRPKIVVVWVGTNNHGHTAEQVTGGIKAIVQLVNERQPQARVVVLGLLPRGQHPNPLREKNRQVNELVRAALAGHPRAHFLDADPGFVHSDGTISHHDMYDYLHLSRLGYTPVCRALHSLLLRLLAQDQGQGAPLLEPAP
* = called active by the depositor; / = not tested or not shown. An excerpt weighted towards active compounds, which were near 3.1% of everything screened.

SMILES	Apaf1 inhib	PAFAH1B2 FP inh	PAFAH2 FP inh	pPAFAH FP inh	PAFAH1B3 inh
Cc1ccc(SC/C(O)=C(\C#N)c2nc3ccccc3s2)cc1	8	29*	24	24	5
COc1ccc(OC)c(NC(=O)CSc2sc3c(O)cc(=O)[nH]c3c2C#N)c1	5	8	25	20	7
COC(=O)[C@H](C)NC(=O)Nc1ccc(S(N)(=O)=O)cc1	-8	7	3	5	-1
CCCCC1OC23CCCCC2C(C#N)(C(=N)O3)C1(C#N)C#N (configuration not stated)	11	30*	36*	5	26*
CCN(c1ccccc1)S(=O)(=O)c1ccc(OC)c(NS(=O)(=O)c2cccs2)c1	4	30*	4	10	0
O=C(c1ccc(F)cc1F)N1CCCc2ccccc21	/	8	-1	/	6
O=c1c2c(nc3n1CCCCC3)-c1ccccc1CC21CCCC1	-5	28*	-1	2	-1
C#CCOCCOCCOCCNc1nc(N2CCN(C(=O)CCCCCCCCCCNC(=O)[C@H](CCCCN)n3cc(C)nn3)CC2)nc(N2CCN(C(=O)CCCCCCCCCCNC(=O)[C@H](CCCCN)n3cc(CCCC(=O)O)nn3)CC2)n1	63*	0	-14	-1	2
Cc1ccc(S(=O)(=O)N2C(=O)CCC2C(=O)N2CCCCC2)cc1 (configuration not stated)	-6	3	-1	-2	12
O=C([C@H](Cc1ccccc1)NS(=O)(=O)c1ccc(Cl)cc1)N1CC[C@@]2(O)CCCC[C@H]2C1	-14	30*	26	5	4
CCOc1ccc(CCNC(=O)COC(=O)COc2ccc(Cl)cc2)cc1OCC	16	4	-4	26*	7
COc1ccc(C(=O)O/N=C(\N)c2ccccc2)cc1	4	2	12	0	10
COc1cc(S(=O)(=O)Nc2cccc(C)c2)ccc1NC(=O)c1ccncc1	-5	1	10	33*	-4
N#Cc1c(Nc2ccccc2)c(/C=N/NCCO)c[nH]c1=O	-4	-5	1	26*	0
CCCCCC(=C/c1ccccc1)/C=N/Nc1ccc(S(=O)(=O)N2CCOCC2)cc1[N+](=O)[O-]	/	2	-3	/	5
O=C(COC(=O)c1ccc(Br)o1)NCC1CCCCC1	0	5	-5	8	5
Nc1nc(-c2ccccc2)c(N=Nc2cccc3ccccc23)s1	15	3	-2	31*	6
Cc1c(N=C2C=C(Br)C(=O)C(Br)=C2)c(=O)n(-c2ccccc2)n1C	31	35*	16	/	2
COC(=O)C1=C(C)N(Cc2ccccc2)C(=NCc2cc(OC)c(OC)c(OC)c2)N[C@H]1c1cccc(F)c1	12	2	0	-3	5
COc1ccc(-n2c(=S)[nH]c3cc(C(=O)N4CCN(c5ccccc5)CC4)ccc3c2=O)cc1	18	1	-1	5	6
CCOc1ccc(-c2cc(C(=O)NCCCn3ccnc3)c3ccccc3n2)cc1	-6	-1	2	4	9
CC(CN1CCCC1)OC(=O)c1ccc(F)cc1 (configuration not stated)	-4	-3	-4	9	10
COc1ccc(/C=C/C(=O)OCC(=O)NCCNC(=O)COC(=O)/C=C/c2ccc(OC)cc2)cc1	2	2	0	-1	-6
CCCCC(O)(c1ccc(OC)cc1)C(CN1CCOCC1)c1ccccc1 (configuration not stated)	22	24*	-4	-3	9
Cc1ccc(C(=O)OCC(=O)NCc2cccc(Cl)c2)cc1S(=O)(=O)N1CCCCC1	21	3	-2	/	1
SMILES	Apaf1 inhib	PAFAH1B2 FP inh	PAFAH2 FP inh	pPAFAH FP inh	PAFAH1B3 inh
O=C(NC1CCCCCC1)c1cc2n(n1)C(C(F)(F)F)CC(c1ccco1)N2 (configuration not stated)	21	5	6	34*	3
Cc1cc(C)n(-c2ccc([N+](=O)[O-])cc2-c2nn[nH]n2)n1	0	9	0	1	1
CN(C(=O)COC(=O)c1nn(C)c(=O)c2ccccc12)c1c(N)n(Cc2ccccc2)c(=O)[nH]c1=O	9	2	-5	0	4
CCOc1ccc(NC(=O)CCSc2ccc(C)cc2)cc1	8	25*	3	6	1
O=C1CCCN1C(=O)CSc1ccc2ccccc2n1	-9	-2	7	1	12
COc1cc(C2NC(=O)CCC2[N+](=O)[O-])cc(OC)c1OC (configuration not stated)	3	1	-3	4	5
O=C1NN(c2ccc(Cl)c(Cl)c2)C(=O)/C1=C/c1cccc(OC(=O)c2cccs2)c1	24	/	/	57*	/
COc1ccc(C(=O)/C=C/c2cccs2)c(OC(=O)N2CCOCC2)c1	-12	-1	3	4	7
CC(=O)Nc1ccc(C2=CC(=O)C[C@H](c3ccc4c(c3)OCO4)C2)cc1	21	3	0	-10	3
CCCc1cc2c(OC(=O)CC)c(-c3ccc(C(=O)OCC)o3)c(=O)oc2cc1OC	17	19	67*	18	60*
CN1CCC(=O)N(CCSc2ccc(Br)cc2)CC1	-1	26*	12	8	11
CCOC(=O)CNS(=O)(=O)c1ccc(S(=O)(=O)NC2CC2)cc1	-12	3	1	-3	13
COC(=O)C(Cc1ccccc1)NC(=O)CCC(=O)NC(C)CCc1ccccc1 (configuration not stated)	0	27*	-5	1	2
Cc1cccn2c(=O)nc(SCC(=O)Nc3ccc4c(c3)OCO4)nc12	4	3	3	-1	1
Clc1ccc(OCCSCc2nc3ccccc3[nH]2)cc1	3	31*	0	7	1
N#Cc1ccc(OCC(=O)NCC2COc3ccccc3O2)cc1 (configuration not stated)	-5	-5	2	3	2
COc1ccc(S(=O)(=O)Nc2ccc3c(c2)C(=O)N([C@H](C)CO)C[C@H](C)[C@@H](CN(C)S(=O)(=O)c2ccc(F)cc2)O3)cc1	11	29*	1	6	2
COc1ccc(O)c(/C=N/NC(=O)c2ccc(CSc3nc(C)cc(C)n3)cc2)c1	4	16	1	27*	9
COc1ccc(OC)c(Nc2nc(-c3sc(C)nc3C)cs2)c1	16	2	7	33*	5
COc1ccc(N2CCN(Cc3nc4ccsc4c(=O)[nH]3)CC2)cc1	-20	1	-1	0	5
O=C(NCCCN1CCOCC1)c1ccc(Sc2cccc(Cl)c2)c([N+](=O)[O-])c1	1	-1	2	32*	2
CCOc1ccc(S(=O)(=O)N2CCOCC2)cc1NC(=O)CSCC(=O)Nc1ccc(OC)cc1	/	-2	4	/	6
Cc1ccc(NCC(=O)N/N=C/c2cc(O)ccc2[N+](=O)[O-])cc1	10	/	/	30*	/
O=C(O)c1ccc(NCc2ccc3c(c2)OCO3)cc1	-6	25*	2	-4	-2
COc1ccc(-c2[nH]ncc2/C=N\NC(=O)c2ccc(Br)o2)cc1OC	19	-5	-3	2	-1
